In brackets after ≈: the same amount, converted by molar mass.
Assays:
Type in all cases: functional
[1] = system: Escherichia coli; experiment: Minimum inhibitory concentration (MIC) against Escherichia coli ATCC 25922; Inactive
In short: (§1)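 Broth microdilution in Mueller–Hinton broth supplemented with 50% human serum; inoculum 5 × 10⁵ cfu/mL.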

[2] = system: Staphylococcus aureus; experiment: Minimum inhibitory concentration (MIC) against Staphylococcus aureus […]; Inactive; in short: as §1
[3] = system: Escherichia coli; experiment: Minimum inhibitory concentration (MIC) against Escherichia coli MG1655; Inactive; in short: as §1
[4] = system: Escherichia coli; experiment: Minimum inhibitory concentration (MIC) against Escherichia coli MG1655 tolC; Inactive; in short: as §1
[5] = system: Streptococcus pneumoniae; experiment: Minimum inhibitory concentration (MIC) against Streptococcus pneumoniae 1005; Inactive; in short: as §1
[6] = system: Pseudomonas aeruginosa; experiment: Minimum inhibitory concentration (MIC) against Pseudomonas aeruginosa PA01; Inactive; in short: as §1
[7] = system: Enterobacter cloacae; experiment: Minimum inhibitory concentration (MIC) against Enterobacter cloacae ATCC 35030; Inactive; in short: as §1
[8] = system: Klebsiella pneumoniae; experiment: Minimum inhibitory concentration (MIC) against Klebsiella pneumoniae ATCC 13882; Inactive; in short: as §1
[9] = system: Escherichia coli; experiment: Minimum inhibitory concentration (MIC) against Escherichia coli ATCC 25922; in short: as §1
[10] = system: Escherichia coli; experiment: Minimum inhibitory concentration (MIC) against Escherichia coli MG1655 tolC; in short: as §1
[11] = system: Pseudomonas aeruginosa; experiment: Minimum inhibitory concentration (MIC) against Pseudomonas aeruginosa PA01; in short: as §1
[12] = system: Staphylococcus aureus; experiment: Minimum inhibitory concentration (MIC) against Staphylococcus aureus ATCC 25293; in short: as §1
[13] = system: Escherichia coli; experiment: Minimum inhibitory concentration (MIC) against Escherichia coli MG1655; in short: as §1
[14] = system: Enterobacter cloacae; experiment: Minimum inhibitory concentration (MIC) against Enterobacter cloacae ATCC 35030; in short: as §1
[15] = system: Streptococcus pneumoniae; experiment: Minimum inhibitory concentration (MIC) against Streptococcus pneumoniae 1005; in short: as §1
[16] = system: Klebsiella pneumoniae; experiment: Minimum inhibitory concentration (MIC) against Klebsiella pneumoniae ATCC 13882; in short: as §1
[17] = species: Mus musculus; experiment: Compound was evaluated for its efficacy in an Escherichia coli murine septicemia model
In short: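 Mice infected intraperitoneally with about 1 × 10⁵ cfu of E. coli ATCC25922; compound given intravenously at 1 and 5 h post-infection.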

[18] = Escherichia coli, ATCC 25922, read-out: MIC
[19] = Escherichia coli, MG1655, read-out: MIC
[20] = Pseudomonas aeruginosa, read-out: MIC
[21] = Staphylococcus aureus, ATCC 25293, read-out: MIC
[22] = Escherichia coli, read-out: MIC
[23] = Enterobacter cloacae, ATCC 35030, read-out: MIC
[24] = Klebsiella pneumoniae, ATCC 13882, read-out: MIC

SMILES	MIC [1] [µg/mL]	MIC [2] [µg/mL]	MIC [3] [µg/mL]	MIC [4] [µg/mL]	MIC [5] [µg/mL]	MIC [6] [µg/mL]	MIC [7] [µg/mL]	MIC [8] [µg/mL]	MIC [9, 18] [µg/mL]	MIC [10, 19] [µg/mL]	MIC [11, 20] [µg/mL]	MIC [12, 21] [µg/mL]	MIC [13, 22] [µg/mL]	MIC [14, 23] [µg/mL]	MIC [15] [µg/mL]	MIC [16, 24] [µg/mL]	also measured
CN(CC(=O)O)NC(=O)C[C@H](N)Cc1csc(N)n1	> 256	> 256	> 256	> 256	> 256	> 256	> 256	> 256									
CN(CC(=O)O)NC(=O)C[C@H](N)C1CCCNC1 (stereo partly specified)									> 128	> 128	> 128	> 128	> 128	> 128	> 128	> 128	
CN(CC(=O)O)NC(=O)C[C@H](N)/C=C(/F)CN									> 256	> 256	> 256	> 256	> 256	> 256	256 (≈ 1030 µM)	> 256	
CN(CC(=O)O)NC(=O)C[C@H](N)c1csc(N)n1	> 256	> 256	> 256	> 256	> 256	> 256	> 256	> 256									
CN(CC(=O)O)NC(=O)C[C@H](N)CCCN									16 (≈ 68.9 µM)	4 (≈ 17.2 µM)	64 (≈ 276 µM)	64 (≈ 276 µM)	8 (≈ 34.4 µM)	4 (≈ 17.2 µM)	64 (≈ 276 µM)	8 (≈ 34.4 µM)	ED50 [17]: 4.8 mg/kg
CN(CC(=O)O)NC(=O)CC(N)C1CCC(N)CC1 (stereo unspecified)									128 (≈ 470 µM)	32 (≈ 117 µM)	256 (≈ 940 µM)	128 (≈ 470 µM)	64 (≈ 235 µM)	128 (≈ 470 µM)	128 (≈ 470 µM)	32 (≈ 117 µM)	
CN(CC(=O)O)NC(=O)C[C@H](N)/C=C(\F)CN									> 256	> 256	> 256	> 256	> 256	> 256	256 (≈ 1030 µM)	> 256	
CN(CC(=O)O)NC(=O)CC1(N)CCC(N)CC1 (stereo unspecified)	> 256	> 256	> 256	> 256	> 256	> 256	> 256	> 256									
CN(CC(=O)O)NC(=O)CC(N)C1CCCC(N)C1 (stereo unspecified)									256 (≈ 940 µM)	64 (≈ 235 µM)	> 256	256 (≈ 940 µM)	128 (≈ 470 µM)	256 (≈ 940 µM)	128 (≈ 470 µM)	64 (≈ 235 µM)	
CN(CC(=O)O)NC(=O)C[C@H](N)Cc1csc(CCNC(=O)OC(C)(C)C)n1	> 256	> 256	> 256	> 256	> 256	> 256	> 256	> 256									
CN(CC(=O)O)NC(=O)C[C@H](N)CC1CC1N (stereo partly specified)									64 (≈ 262 µM)	32 (≈ 131 µM)	256 (≈ 1050 µM)	256 (≈ 1050 µM)	64 (≈ 262 µM)	128 (≈ 524 µM)	128 (≈ 524 µM)	32 (≈ 131 µM)	
CN(CC(=O)O)NC(=O)C[C@H](N)Cc1csc(CNC(=O)OC(C)(C)C)n1	> 256	> 256	> 256	> 256	> 256	> 256	> 256	> 256									
CN(CC(=O)O)NC(=O)C[C@H](N)c1csc(CNC(=O)OC(C)(C)C)n1	> 256	> 256	> 256	> 256	> 256	> 256	> 256	> 256									
CN(CC(=O)O)NC(=O)C[C@H](N)/C=C/CN									> 256	> 256	> 256	> 256	> 256	> 256	256 (≈ 1110 µM)	> 256	
CN(CC(=O)O)NC(=O)CC(N)[C@H]1CC[C@@H](N)C1 (stereo partly specified)									128 (≈ 496 µM)	64 (≈ 248 µM)	256 (≈ 991 µM)	128 (≈ 496 µM)	128 (≈ 496 µM)	128 (≈ 496 µM)	128 (≈ 496 µM)	64 (≈ 248 µM)	
CN(CC(=O)O)NC(=O)C[C@H](N)C1CC1CN (stereo partly specified)									> 128	> 128	> 128	> 128	> 128	> 128		> 128	
CN(CC(=O)O)NC(=O)C[C@H](N)c1csc(CCNC(=O)OC(C)(C)C)n1	> 256	> 256	> 256	> 256	> 256	> 256	> 256	> 256									
CN(CC(=O)O)NC(=O)C[C@H](N)C1CC1N (stereo in doubt; 35e1)																	MIC [9]: >128 µg/mL; MIC [10]: >128 µg/mL; MIC [11]: >128 µg/mL; MIC [12]: >128 µg/mL; MIC [13]: >128 µg/mL; MIC [14]: >128 µg/mL; MIC [16]: >128 µg/mL
CN(CC(=O)O)NC(=O)C[C@H](N)C1CC1N (stereo in doubt; 35e2)									128 (≈ 556 µM)	128 (≈ 556 µM)	128 (≈ 556 µM)	128 (≈ 556 µM)	128 (≈ 556 µM)	128 (≈ 556 µM)		128 (≈ 556 µM)	
CN(CC(=O)O)NC(=O)C[C@H](N)C[C@@H](O)CN [NEGAMYCIN]																	ED50 [17]: 5.1 mg/kg

Reference: ChEMBL document CHEMBL1146783, “Conformationally restricted analogs of deoxynegamycin” (Bioorg Med Chem Lett, 2004)
